According to ChEMBL document CHEMBL1129931, “Structure-activity studies on 2-methyl-3-(2(S)-pyrrolidinylmethoxy) pyridine (ABT-089): an orally bioavailable 3-pyridyl ether nicotinic acetylcholine receptor ligand with cognition-enhancing properties” (J Med Chem, 1997):
Activity calls are given as the source filed them. No cut-off for these calls is given here.

Legend:
[1] = Half-life was measured in (in vitro) dog liver slice experiments; assay type: ADME, Canis lupus familiaris; conditions: dog liver slices
How it was run: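 Compounds at a final 12 μg/mL were incubated with dog liver slices at 37 °C for times up to 24 h. Medium was removed and frozen, then parent compound was quantified by HPLC. Half-life and % remaining at 24 h were reported.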

[2] = tested on: IMR-32; assay: The maximal efficacy relative to 100 uM nicotine; assay type: functional, Homo sapiens
[3] = Half-life was measured in (in vitro) dog liver slice experiments following intravenous administration to dogs; assay type: ADME, organism-based, Canis lupus familiaris; conditions: in vivo
How it was run: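 Beagle dogs were fasted overnight, with water available. They received 500 nmol/kg as a slow iv bolus into the saphenous vein. Jugular blood was sampled over 8 h, and plasma parent drug was measured by reverse-phase HPLC (electrochemical or derivatization/fluorescence detection).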

[4] = tested on: IMR-32; assay: Concentration required to elicit ganglionic receptors measured using [86Rb+] flux functional assay in a human neuroblastoma-derived IMR-32 cell line; assay type: cell-based
How it was run: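 Ganglionic-type (α3-containing) receptor function assessed as 86Rb+ flux in human neuroblastoma IMR-32 cells; EC50 reported as mean ± SEM, n = 3–5.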

[5] = molecular target: Neuronal acetylcholine receptor subunit alpha-7 (Homo sapiens, UniProt P36544); assay: Bindind affinity value obtained by measuring the displacement of radioligand [125I]alpha-bungarotoxin from K-28 cells stably express human Nicotinic acetylcholine receptor alpha7; assay type: cell-based
Chain of Neuronal acetylcholine receptor subunit alpha-7 (P36544 whole entry): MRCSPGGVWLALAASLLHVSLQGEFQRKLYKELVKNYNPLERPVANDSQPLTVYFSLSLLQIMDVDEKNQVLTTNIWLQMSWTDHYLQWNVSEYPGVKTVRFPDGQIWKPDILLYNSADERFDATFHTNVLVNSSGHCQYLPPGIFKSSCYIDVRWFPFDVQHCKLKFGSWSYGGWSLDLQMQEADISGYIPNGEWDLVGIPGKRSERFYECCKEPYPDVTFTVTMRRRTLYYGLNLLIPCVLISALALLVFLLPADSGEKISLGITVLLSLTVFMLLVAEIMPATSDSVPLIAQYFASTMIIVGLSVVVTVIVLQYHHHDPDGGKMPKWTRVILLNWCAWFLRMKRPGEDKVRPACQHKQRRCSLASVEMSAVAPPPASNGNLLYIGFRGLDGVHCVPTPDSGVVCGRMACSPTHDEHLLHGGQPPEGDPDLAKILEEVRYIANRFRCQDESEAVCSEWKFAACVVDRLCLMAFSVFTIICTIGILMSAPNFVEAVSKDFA

[6] = Oral bioavailability in dog; assay type: ADME, organism-based, Canis lupus familiaris; conditions: in vivo
How it was run: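 Fasted beagle dogs (n = 3–6) received 500 nmol/kg by oral gavage or slow iv bolus. Jugular plasma was sampled over 8 h, and parent drug was measured by reverse-phase HPLC. Bioavailability is reported as mean ± SEM.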

[7] = molecular target: Neuronal acetylcholine receptor; assay: Binding affinity value obtained by measuring the displacement of radioligand [3H](-)-cytisine from whole rat brain Nicotinic acetylcholine receptor
[8] = molecular target: Neuronal acetylcholine receptor; assay: Binding affinity value obtained by measuring the displacement of radioligand [3H](-)-cytisine from a preparation of whole rat brain
[9] = tested on: Mus musculus; assay: Minimum dose of the drug (intraperitoneal) required for elicited a statistically significant response in seizure assay; assay type: functional
[10] = tested on: Mus musculus; assay: Minimum dose of the drug (intraperitoneal) required that elicited a statistically significant response in mouse inhibitory avoidance assay; assay type: functional
How it was run: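 Mice were dosed ip 15 min before training in a dark-light chamber, where entering the dark side was paired with a mild foot shock. The index of memory was latency to enter the dark chamber in a later test session.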

[11] = tested on: Mus musculus; assay: Minimum dose of the drug (intraperitoneal) required for elicited a statistically significant response in hypothermia assay; assay type: functional
How it was run: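 Body temperature was taken by rectal probe inserted 3 cm, about 20 min after ip injection. The same mice had just completed a 15-min open-field activity session.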

[12] = tested on: Mus musculus; assay: Minimum dose of the drug (intraperitoneal) required elicited a statistically significant response in locomotor activity assay; No significant effect at (0.0062-6.2) dose range; assay type: functional, organism-based

SMILES	half-life [1] [h]	Max [2] [%]	half-life [3] [h]	EC50 [4] [µM]	Ki [5] [µM]	bioavailability [6] [%]	Ki [7] [µM]	Ki [8] [µM]	EDmin [9] [µM/kg]	EDmin [10] [µM/kg]	EDmin [11] [µM/kg]	EDmin [12]
Cc1ncccc1OC[C@H]1CCCN1	> 24	11	1.4	50	> 10	66	–	–	–	–	–	–
Cc1ncccc1OC[C@H]1CCCN1C	8.5	–	0.61	–	> 10	4.9	3	–	–	–	–	–
CN1CCC[C@H]1COc1cccnc1	–	100	–	63	1.53	–	–	0.00028	–	–	–	–
Cc1ncccc1OC[C@@H]1CCCN1C	9	29	0.31	25	> 10	5.8	–	–	–	–	–	–
Cc1cc([C@@H]2CCCN2C)on1 [ABT-418]	3	85	0.21	64	4.05	1.2	–	–	62	0.062	19	–
CN1CCC[C@H]1c1cccnc1 [NICOTINE]	–	100	–	–	–	–	–	–	41	0.62	6.2	–
Cc1ncccc1OC[C@@H]1CCCN1 [POZANICLINE]	> 24	8	1.6	150	> 10	61.5	–	–	774	0.62	>62	inactive
